M1 agonist = activates the M1 muscarinic receptor. CHO-M1 cells, Fluo-4 calcium fluorescence, agonist mode; stronger effect = higher value. B-score at 10 µM. actives 3% (n = 64,000);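 active = fluorescence rise, raw or as B-score row- and column-corrected plate score, outside the 99.7% band of its plate's samples, either direction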
AP complement = alternative pathway complement inhibition, orthogonal assay; inhibition, % at 5 µM; actives 0.08% (n = 62,000); Human serum alternative complement pathway, LPS-coated ELISA, C3 deposition; tested in compound mixtures;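 active = inhibition above 30% in each of the two pooled mixtures holding the compound, so the lower value exceeds 30%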
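Medium: diluted human serum in Mg2+-EGTA GVB++. Assay system: human serum complement alternative pathway, C3 deposition onto LPS. Also added: Plate-bound LPS. Technique: Anti-C3 ELISA, OD 450 nm. Measure: percent inhibition. Incubation: 1 h at 37 °C. Dosing: 5 µM each compound, pools of ten, 50 µM per pool.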
D1 allo mod = D1 dopamine receptor (human) allosteric modulation | AID 641 | B-score at 10 µM | actives 5.9% (n = 58,000) | HEK293 D1, CRE-luciferase, dopamine EC30 potentiation; actives deviate in either direction;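 active = luminescence count or its row- and column-corrected plate score outside the 99.7% band of the plate's sample wells, on either side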
mHtt clearance = compounds clearing mutant huntingtin protein; HeLa Exon1htt(103Q)mCFP, aggregate imaging; zero = plate's median compound well; inhibition, % at 1.5 µM; actives 0.42% (n = 47,000); AID 853;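 active = inhibition of aggregate fluorescence above about 70%, also judged a hit by eye on the cell image, limit read from the data, passing the limit was not always enough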;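 note: cells exposed to compound for three days before fixation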
M1 antag = M1 muscarinic receptor (rat) antagonism. B-score at 10 µM. actives 3.4% (n = 64,000). CHO-M1 cells, Fluo-4 calcium, ACh EC80 antagonist mode; stronger effect = lower value. P08482;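 active = calcium fluorescence response, raw or row-and-column corrected B-score, differing from the plate sample mean either way at a set confidence level, mostly lower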
Target sequence (P08482 whole entry, looked up): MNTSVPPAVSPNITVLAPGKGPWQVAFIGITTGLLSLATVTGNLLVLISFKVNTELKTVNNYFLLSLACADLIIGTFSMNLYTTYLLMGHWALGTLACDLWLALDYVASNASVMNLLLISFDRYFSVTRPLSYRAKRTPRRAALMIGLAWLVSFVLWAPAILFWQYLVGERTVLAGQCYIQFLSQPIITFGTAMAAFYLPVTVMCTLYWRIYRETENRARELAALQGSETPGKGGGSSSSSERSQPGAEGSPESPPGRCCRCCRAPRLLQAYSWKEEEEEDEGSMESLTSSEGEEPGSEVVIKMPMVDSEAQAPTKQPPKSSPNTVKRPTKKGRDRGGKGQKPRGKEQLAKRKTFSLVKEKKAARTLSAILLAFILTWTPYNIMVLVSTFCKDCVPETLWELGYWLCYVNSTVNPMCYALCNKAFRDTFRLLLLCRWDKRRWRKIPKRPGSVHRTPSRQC
D1 mod confirm = confirmation of human D1 dopamine receptor allosteric modulators; shares compounds with D1 allo mod; HEK293 D1 CRE-luciferase, dopamine EC30 potentiation; stronger effect = higher value; luminescence at 10 µM; actives 88% (n = 2,200); AID 642;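 active = luminescence in either of two replicates above the same-plate mean plus 3 SD of the low-dose dopamine control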
D1 ag no DA = D1 (human) signaling in absence of dopamine; shares compounds with D1 allo mod; HEK293 D1 CRE-luciferase, luminescence, no dopamine; stronger effect = higher value; luminescence at 10 µM; actives 0.8% (n = 1,900); in the data active = luminescence above about 3900
Isoprot counter = isoproterenol response counter-screen activity for D1 modulators; shares compounds with D1 allo mod; HEK293 D1 CRE-luciferase, isoproterenol EC30 counter-screen; calls only at 10 µM; actives 63% (n = 2,200);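 active = luminescence in either replicate above plate mean of wells with a partly effective reference agonist dose plus 3 SD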;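 note: isoproterenol raises cAMP through native beta-adrenoceptor Gs so signal bypasses D1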
Each line names hits and unclear results; the compound was inactive in the other large screens (follow-up assays come after a bar, where shown). Rows were chosen to be rich in hits. Some 9% of all compounds tested hit in one or more screens of this group.

Clc1cccc(N2CCN(Cc3nc(-c4ccccc4)no3)CC2)c1	none
COC(=O)c1sccc1NC(=O)Cn1nnc(-c2ccc(C)cc2)n1	D1 allo mod 2.4 | D1 mod confirm inactive | D1 ag no DA inactive | Isoprot counter inactive
CCSc1nc2ccccc2n1CC(=O)N1CCOCC1	none (no result: mHtt clearance)
COc1ccc(-c2nn3cnnc3s2)cc1OC	D1 allo mod 13 | D1 mod confirm 16540 | D1 ag no DA inactive | Isoprot counter active
CC(=O)c1c(C)[nH]c(C(=O)OCn2nnc3ccccc3c2=O)c1C	D1 allo mod 2.4 | D1 mod confirm inactive | Isoprot counter inactive
COc1ccc(CNn2c(-c3cccc(C)c3)nc3ccccc3c2=O)cc1OC	none (no result: M1 agonist, AP complement, D1 allo mod, M1 antag)
Cc1cc(Oc2ccc(-c3ccccc3)cc2)nc(N2CCOCC2)n1	none
CC1(C)Cc2c(C#N)c(SCCC#N)nc(N3CCOCC3)c2CS1	D1 allo mod 5.5 (no result: mHtt clearance) | D1 mod confirm 12904 | D1 ag no DA inactive | Isoprot counter active
CCCCNC(=O)C1CCN(C/C(C)=C/c2ccccc2)CC1	none (no result: M1 agonist, AP complement, D1 allo mod, M1 antag)
Cc1cc(-c2ccccc2)c(C#N)c(SCC(N)=O)n1	D1 allo mod 4.98 (no result: mHtt clearance) | D1 mod confirm 8124 | D1 ag no DA inactive | Isoprot counter inactive
c1ccc(Cn2nnc3c(N4CCc5ccccc54)ncnc32)cc1	D1 allo mod 3 (no result: mHtt clearance) | D1 mod confirm 6044 | D1 ag no DA inactive | Isoprot counter inactive
N#CC1=C(N)N(c2ccccc2)C(c2ccco2)C1(C#N)C#N (centres undefined)	D1 allo mod 7.69 (no result: mHtt clearance) | D1 mod confirm inactive | D1 ag no DA inactive | Isoprot counter inactive
CC1CCc2cc(F)ccc2N1C(=O)CSc1nnc2c(n1)[nH]c1ccc(F)cc12 (centres undefined)	none (no result: M1 agonist, AP complement, D1 allo mod, M1 antag)
COc1cccc(C2C(C(=O)c3ccco3)=C(O)C(=O)N2CCCN2CCOCC2)c1OC (centres undefined)	none (no result: mHtt clearance)
Cc1ccc2c(c1)c(-c1ccccc1)nc1nncn12	D1 allo mod 9.1 (no result: mHtt clearance) | D1 mod confirm 13296 | D1 ag no DA inactive | Isoprot counter active
COc1ccc(-c2coc3cc(O)cc(O)c3c2=O)cc1	D1 allo mod 6.2 (no result: mHtt clearance) | D1 mod confirm 9820 | D1 ag no DA inactive | Isoprot counter inactive
CCOC(=O)C1CCN(Cc2ccc(O)c(OC)c2)CC1	none (no result: mHtt clearance)
COc1cccc2cc(C(=O)N3CCC(C)CC3)c(=O)oc12	none (no result: mHtt clearance)
COC(=O)c1ccc(CSc2nc3c(cnn3-c3ccccc3)c(=O)[nH]2)o1	D1 allo mod 6.5 (no result: AP complement, mHtt clearance) | D1 mod confirm 12392 | D1 ag no DA inactive | Isoprot counter active
CCc1nc2ccccc2c(C(=O)OCC(=O)NCc2ccco2)c1C	D1 allo mod 4.4 (no result: mHtt clearance) | D1 mod confirm 8196 | D1 ag no DA inactive | Isoprot counter inactive
NC(=O)c1ccccc1N/C=C/C(=O)c1ccc(F)cc1	none (no result: M1 agonist, AP complement, D1 allo mod, M1 antag)
CCN(CC)C(=O)Cn1nc(-c2ccccc2O)nc1SCC(=O)Nc1ccc(OC)cc1	none (no result: mHtt clearance)
Cc1sc2ncnc(SC(C)C#N)c2c1C (centres undefined)	D1 allo mod 4.9 | D1 mod confirm inactive | D1 ag no DA inactive | Isoprot counter inactive
COC(=O)c1sccc1NC(=O)c1c(C)noc1C	none
CC1(C)Cc2c(c(-c3ccco3)nc3n[nH]c(N)c23)CO1	D1 allo mod 11 | D1 mod confirm 17288 | D1 ag no DA inactive | Isoprot counter active
COC(=O)Cc1cc(=O)[nH]c(/N=C(/NC(=O)c2ccccc2)Nc2ccccc2C)n1	none (no result: mHtt clearance)
CCS(=O)(=O)n1nc(-c2ccccc2)nc1NCc1ccco1	D1 allo mod 9.8 (no result: mHtt clearance) | D1 mod confirm 9056 | D1 ag no DA inactive | Isoprot counter active
COc1cc2c(cc1OC)C(=NCCC(=O)O)NC(C)(C)C2	none (no result: mHtt clearance)
COc1ccc(Cn2c(CCCO)nc3ccccc32)cc1OC	D1 allo mod 14 (no result: mHtt clearance) | D1 mod confirm 15968 | D1 ag no DA inactive | Isoprot counter active
CCn1c(SCC(=O)Nc2cccc(C)c2)nc2c(c1=O)SC(C)C2 (centres undefined)	none
O=c1cc(CSc2nnc(COc3ccccc3Cl)o2)nc2sccn12	none (no result: mHtt clearance)
CC(=O)c1ccc(NC(=O)CCn2c(=O)oc3ccccc32)cc1	none
Cn1c(NC(=O)c2ccc(Cl)cc2Cl)cc(=O)n(C)c1=O	D1 allo mod 4.52 (no result: mHtt clearance) | D1 mod confirm 8676 | D1 ag no DA inactive | Isoprot counter active
CC1CCN(c2nc(-c3ccncc3)nc3ccccc23)CC1	D1 allo mod 3.9 | D1 mod confirm 9916 | D1 ag no DA inactive | Isoprot counter active
Cc1sc2c(c1C)c(=O)nc1scc(C)n12	none (no result: M1 agonist, AP complement, D1 allo mod, M1 antag)
CC(=O)Nc1ccc(C2NC(=O)c3ccccc3O2)cc1 (centres undefined)	D1 allo mod 3.06 | D1 mod confirm inactive | D1 ag no DA inactive | Isoprot counter inactive
CCOc1cc(C(=O)OCC(=O)NCc2ccco2)cc(OCC)c1OCC	none (no result: mHtt clearance)
COC(=O)c1sc(NC(=O)CSc2nc3cccnc3n2C2CCCCC2)nc1C	D1 allo mod 9.5 | D1 mod confirm 10416 | D1 ag no DA inactive | Isoprot counter active
CSc1ncccc1C(=O)OCn1nnc2ccccc2c1=O	D1 allo mod 3.3 (no result: mHtt clearance) | D1 mod confirm 9044 | D1 ag no DA inactive | Isoprot counter active
COc1ccc(-c2nnc(SCC(=O)N(Cc3ccccc3)C(C)(C)C)o2)cc1OC	none
CC(OC(=O)c1ccco1)C(=O)NC1CCCCC1 (centres undefined)	none (no result: mHtt clearance)
COC(=O)c1cc(CSc2nnc(NC3CCCCC3)s2)oc1C	D1 allo mod 10 (no result: mHtt clearance) | D1 mod confirm 10504 | D1 ag no DA inactive | Isoprot counter active
CCc1nc2ccccc2n1Cc1ccc(OC)c(OC)c1	D1 allo mod 6.2 (no result: mHtt clearance) | D1 mod confirm 18880 | D1 ag no DA inactive | Isoprot counter active
Cc1cc(NS(=O)(=O)c2ccc(NC(=O)COc3ccccc3Cl)cc2)no1	none
Cc1cccc(NC(=O)Cn2nnc(-c3cccs3)n2)c1C	none
COc1cc2c(cc1OC)C1=C(C#N)CCC(=O)N1CC2	D1 allo mod 13.1 (no result: AP complement, mHtt clearance) | D1 mod confirm 16416 | D1 ag no DA inactive | Isoprot counter active
N#Cc1nc(Cc2ccccc2)oc1NCc1ccccc1Cl	D1 allo mod 12 (no result: mHtt clearance) | D1 mod confirm 11100 | D1 ag no DA inactive | Isoprot counter active
CCOC(=O)N1CCN(C(=O)c2ccc(Cl)c(S(=O)(=O)Nc3ccccc3)c2)CC1	D1 allo mod 6.13 | D1 mod confirm 15076 | D1 ag no DA inactive | Isoprot counter inactive
COc1ccccc1C(=O)Nc1sc2c(c1C(=O)NCc1ccco1)CCCC2	none (no result: M1 agonist, AP complement, D1 allo mod, M1 antag)
